One assay relates to Trichophyton rubrum. The assay can be described thus: Antifungal activity against Trichophyton rubrum NBRC5467 assessed as reduction in microbial growth after 20 hrs by liquid microculture method. Format: functional. The note with it: NBRC5467, 20 h. The method, boiled down:
(§1)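 Antifungal MIC by twofold serial dilution in microplates: vehicle at 0.5% of final volume, inoculum from a log-phase culture, incubation at 25 °C. Growth was read as absorbance at 650 nm in triplicate. Amphotericin B was the reference drug.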

For a further assay, the system named is P388. Description: Cytotoxicity against mouse P388 cells assessed as reduction in cell viability after 72 hrs by XTT assay. Conditions: P388, 72 h. Format: functional, cell-based. The method, boiled down: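 P388 cells were grown in RPMI-1640 with L-glutamine, 10% FBS and 0.1 mg/mL gentamicin sulfate. They were seeded in 96-well round-bottom plates and exposed to compound in 200 μL cultures for 72 h at 37 °C under 5% CO2. Medium containing XTT (1 mg/mL) and PMS (40 μg/mL) was then added for 4 h, the medium was aspirated, and formazan was read at 450 nm. Growth inhibition was calculated per concentration, with doxorubicin as the reference.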
A general note: Tetrazolium dyes change colour on reduction, which living cells bring about.

For a further assay, the system named is Candida albicans. The assay can be described thus: Antifungal activity against Candida albicans NBRC0197 assessed as reduction in microbial growth after 20 hrs by liquid microculture method. Format: functional. The note with it: NBRC0197, 20 h. The method, boiled down:
as §1

The next assay has as its system Staphylococcus aureus. Description: Antibacterial activity against Staphylococcus aureus FDA209P JC-1 assessed as reduction in microbial growth after 20 hrs by liquid microculture method. Format: functional. Conditions: FDA209P JC-1, 20 h. The gist of the method: (§2)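 Broth microdilution MIC: twofold serial dilutions of compound were made across the plate, with the solvent vehicle kept at 0.5% of the final culture volume. The inoculum came from a log-phase culture. Plates were incubated at 37 °C for 20 h and growth was read as absorbance at 650 nm, in triplicate. Kanamycin sulfate was the reference drug.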

In a further assay the test system is Kocuria rhizophila. The assay can be described thus: Antibacterial activity against Kocuria rhizophila ATCC9341 assessed as reduction in microbial growth after 20 hrs by liquid microculture method. Conditions: ATCC9341, 20 h. Format: functional. The method, boiled down:
as §2

The test system of assay [1] is Colletotrichum gloeosporioides. Description: Antifungal activity against Glomerella cingulata NBRC5907 assessed as reduction in microbial growth after 20 hrs by liquid microculture method. Format: functional. The note with it: NBRC5907, 20 h. The gist of the method: as §1
For the next assay, the system named is Escherichia coli. The assay can be described thus: Antibacterial activity against Escherichia coli NIHJ JC-2 assessed as reduction in microbial growth after 20 hrs by liquid microculture method. Format: functional. Conditions: NIHJ JC-2, 20 h. The gist of the method:
as §2

Another assay deals with Tenacibaculum maritimum. The assay can be described thus: Antibacterial activity against Tenacibaculum maritimum NBRC16015 assessed as reduction in microbial growth after 20 hrs by liquid microculture method. It is filed as functional. The note with it: NBRC16015, 20 h. The method, boiled down: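 Twofold serial-dilution microculture MIC: vehicle at 0.5% of final volume, log-phase inoculum, incubation at 24 °C. Growth was read as absorbance at 650 nm in triplicate. Sulfamethoxazole was the reference drug.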

The test system of assay [2] is Agrobacterium tumefaciens. The assay can be described thus: Antibacterial activity against Rhizobium radiobacter NBRC14554 assessed as reduction in microbial growth after 20 hrs by liquid microculture method. It is filed as functional. Conditions: NBRC14554, 20 h. The gist of the method: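 Broth microdilution MIC: twofold serial compound dilutions, vehicle at 0.5% of final volume, log-phase inoculum. Incubated at 37 °C for 20 h, with absorbance read at 650 nm in triplicate. Sulfamethoxazole was the reference drug.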

Structures are written as SMILES.

One may read the MIC as the lowest concentration that inhibits growth of the organism. As usually defined, the IC50 is the point on the concentration scale where inhibition reaches its midpoint. For the compound `CC(C)CCCCCCC(=O)c1c[nH]cn1`, the MIC was 3.12 µg/mL with Trichophyton rubrum; 6.25 µg/mL in the assay on Candida albicans; 3.12 µg/mL in the assay with Staphylococcus aureus; 1.56 µg/mL in the assay with Kocuria rhizophila; 3.12 µg/mL in assay [1]; over 100 µg/mL with Escherichia coli. The results for the MIC (with Tenacibaculum maritimum; in assay [2]) were 12.5 µg/mL and over 100 µg/mL, respectively. Moreover, the IC50 with P388 was found to be 7 µM.

Regarding `CCCCCCCCCC(=O)c1c[nH]cn1`, the MIC in the assay on Trichophyton rubrum is 1.56 µg/mL; in the assay on Candida albicans, 12.5 µg/mL; with Staphylococcus aureus, 1.56 µg/mL; with Kocuria rhizophila it was 0.78 µg/mL; in assay [1], 1.56 µg/mL; with Escherichia coli it was over 100 µg/mL. In addition, the MIC was 6.25 µg/mL in the assay on Tenacibaculum maritimum and over 100 µg/mL in assay [2]. Moreover, the IC50 in the assay with P388 came to 5.8 µM.

For the compound `CCC(C)CCCCCCC(=O)c1c[nH]cn1` (racemic), the MIC in the assay with Trichophyton rubrum is 0.78 µg/mL; with Candida albicans it was 6.25 µg/mL; with Staphylococcus aureus, 1.56 µg/mL; in the assay on Kocuria rhizophila it was 0.78 µg/mL; in [1] it was 1.56 µg/mL; in the assay on Escherichia coli, over 100 µg/mL. Moreover, the MIC in the assay on Tenacibaculum maritimum was 3.12 µg/mL; in assay [2], over 100 µg/mL. Further, the IC50 with P388 was 5 µM.
